OXTR ag: human OXTR agonism | CHO-OTR cells, Fluo-8 calcium fluorescence; normalized: DMSO 0%, oxytocin 100% | 0.32% of 320,000 active | activation, % at 3 µM;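 active = activation above the mean of all tested compounds plus 3 SD, cutoff set per screening run, cut at about 20% in these data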;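 note: peak over basal fluorescence ratio from a 100 s FLIPR kinetic read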
V1R ag counter: V1a receptor agonism, counter-screen for OXTR agonists. P37288. CHO-V1R cells, Fluo-8 calcium fluorescence, agonist mode; 0% DMSO, 100% 3 nM vasopressin. activation, % at 3 µM. 0.25% of 320,000 active. AID 2797;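 active = activation above the mean activation of all tested compounds plus 3 SD, per screening run, cut at about 20% in these data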;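 note: signal is peak over basal fluorescence ratio across a 100 second FLIPR read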
Target sequence (P37288 whole entry, looked up): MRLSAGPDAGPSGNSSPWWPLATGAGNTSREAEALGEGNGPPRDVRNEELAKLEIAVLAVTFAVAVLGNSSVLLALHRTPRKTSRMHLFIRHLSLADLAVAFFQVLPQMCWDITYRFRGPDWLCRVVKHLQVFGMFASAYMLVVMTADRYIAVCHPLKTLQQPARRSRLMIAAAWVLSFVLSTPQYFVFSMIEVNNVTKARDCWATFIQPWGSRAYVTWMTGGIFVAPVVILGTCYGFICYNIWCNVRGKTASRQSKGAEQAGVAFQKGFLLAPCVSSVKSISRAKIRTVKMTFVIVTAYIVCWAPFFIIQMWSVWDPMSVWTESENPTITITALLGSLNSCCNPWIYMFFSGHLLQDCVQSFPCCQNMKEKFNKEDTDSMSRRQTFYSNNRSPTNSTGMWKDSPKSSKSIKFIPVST
CHO parental Ca: counter-screen: ATP calcium response change in parental CHO cells; parental CHO-K1, ATP-induced calcium, Fluo-8 fluorescence; inhibition, % at 5.6 µM; 0.63% of 330,000 active; AID 463079;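 active = inhibition above that plate's mean sample inhibition plus 3 SD, cut at about 26% in these data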;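 note: 0% = ATP-challenged DMSO wells and 100% = DMSO wells without ATP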
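Test system: untransfected parental CHO cell line. Compound: one dose, 5.6 µM nominal. Detection: intracellular calcium via Fluo-8 no-wash fluorescent dye. Measure: % inhibition. Benchmarks: ATP-challenged DMSO wells low, unchallenged DMSO wells high.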
OX1R antag-1: blocks the human orexin 1 receptor | O43613 | AID 434989 | 0.43% of 330,000 active | inhibition, % at 5 µM | CHO/OX1R cells, Fluo-8 calcium fluorescence, orexin A;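 active = inhibition above its plate's threshold, mean inhibition of all tested compounds on the plate plus 3 SD, cut at about 37% in these data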;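 note: 0% = orexin A challenge wells and 100% = SB-334867-A antagonist wells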
OXTR potentiator: human OXTR potentiation | CHO-OTR cells, Fluo-8 calcium fluorescence, potentiator mode; 0% = oxytocin EC15, 100% = EC100 | activation, % at 3 µM | 0.061% of 320,000 active | AID 2445;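 active = activation above that plate's cutoff, the mean activation of tested compounds plus 3 SD, cut at about 6.6% in these data, passing the limit was not always enough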;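 note: 100% uses oxytocin at 75 nM as the full agonist control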
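Measured by – Fluo-8 calcium dye fluorescence · Test system – human OTR in CHO cells · Dosing – one concentration, 3.0 µM compound · Controls – EC15 oxytocin alone as 0%, 75 nM oxytocin as 100% · Evaluation – normalized max/min fluorescence ratio, % activation · Timing – 6 min pre-incubation, 100 s read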
OX1R antag-2: antagonists of human orexin 1 receptor (OX1R). O43613. OX1R-expressing cells, FRET antagonist read-out. inhibition, % at 6.6 µM. 1.8% of 330,000 active; in the data active = inhibition mostly above about 38%, no sharp cut-off; inactive = mostly below about 40%;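 note: 0% = agonist challenge alone and 100% = reference antagonist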
OX1R HTRF confirm: OX1R (human) antagonism, HTRF confirmed | shares compounds with OX1R antag-2 | OX1R-expressing cells, HTRF antagonist assay | inhibition, % at 6.6 µM | 49% of 1,800 active; in the data active = inhibition above about 55%;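 note: CHO cells expressing OX1R stimulated with orexin A at about EC80; 0% = agonist challenge alone and 100% = reference antagonist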
CHO-K1 HTRF: counter-screen for OX1R antagonists: effect in parental CHO-K1 cells. 48% of 1,800 active. inhibition, % at 6.6 µM. HTRF counterscreen. AID 493232. shares compounds with OX1R antag-2; in the data active = inhibition above about 17%;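 note: 0% = agonist challenge with vehicle and 100% = vehicle alone without agonist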
* marks the source's active call; other numbers are inactive results; / = no result shown. Hits are enriched below; roughly 2.7% of the tested compounds scored in any of these assays.

SMILES | OXTR ag | V1R ag counter | CHO parental Ca | OX1R antag-1 | OXTR potentiator | OX1R antag-2 | OX1R HTRF confirm | CHO-K1 HTRF
COc1ccc(Cl)cc1NC(=O)CN(C)C(=O)c1sc2ccccc2c1Cl | -1 | 0 | -23 | -24 | -7 | 10 | / | /
CCOC(=O)c1ccc(Nc2cc(C)nc(-c3ccccc3)n2)cc1 | 1 | 0 | 8 | 26 | -5 | 83* | 29 | 15
CCOC(=O)C1CCN(C2=C(NS(=O)(=O)c3ccc(Cl)cc3)C(=O)c3ccccc3C2=O)CC1 | -2 | -2 | -21 | 11 | 1 | 114* | 119* | 42*
CC(=O)OCCNc1cc(SC(C)C)c2nonc2c1[N+](=O)[O-] | 0 | 1 | -11 | -25 | -7 | 104* | 46 | 72*
O=C(N/N=C/c1ccc([N+](=O)[O-])o1)C1CC1 | 0 | 4 | -11 | -5 | -9 | 127* | 58* | 75*
Cc1cc(C(=O)CS(=O)(=O)c2ccc(F)cc2)cc(C)c1O | 2 | 2 | -11 | -22 | -11 | 18 | / | /
CC(=O)N1CCCc2cc(S(=O)(=O)N3CCCC(C(=O)N4CCN(c5ccccc5)CC4)C3)ccc21 (configuration not stated) | 11 | 8 | 8 | 7 | -23 | 21 | / | /
CCC1=Nc2ccccc2-c2nnc(SC)nc2O1 | -2 | -1 | -12 | -17 | -1 | 197* | 68* | 95*
O=C(NCCCN1CCCC1=O)c1ccc([N+](=O)[O-])s1 | 0 | 1 | -15 | -7 | -2 | 119* | 57* | 71*
CN(C)S(=O)(=O)c1cccc2c1C(=O)c1ccccc1C2=O | 0 | 1 | -7 | -14 | -3 | 105* | 20 | 17
COC(=O)c1ccccc1NC(=O)CSc1nnc(-c2cccnc2)n1N | -1 | 1 | -8 | -22 | -4 | 31 | / | /
COc1ccc(CCC2(C)NC(=O)N(C(C)C(=O)Nc3ccccc3F)C2=O)cc1 (configuration not stated) | -1 | 0 | -10 | -19 | -5 | -3 | / | /
O=C(COC(=O)c1cccc2c1C(=O)c1ccccc1C2=O)NC1CCCCC1 | -1 | -2 | -24 | -20 | -9 | 22 | / | /
C=CCn1cc(/C=N\NC(=O)c2cc3c(ccc4ccccc43)o2)c2ccccc21 | 0 | 0 | -8 | -3 | -9 | 47 | / | /
Oc1oc(C=Nc2ccc(F)cc2F)c2ccccc12 | -1 | 0 | -4 | -10 | -8 | 5 | / | /
COc1cc(/C=N/NC(=O)c2sc(N)c(C#N)c2C)cc(Br)c1O | -2 | 0 | -12 | -18 | -5 | 82* | 30 | -5
S=C(NCc1ccccc1)Nc1cccc2cnccc12 | 8 | 7 | 9 | 0 | -27 | 57 | / | /
Cc1cc(C)n2[nH]c(=O)c(N=Nc3ccc(S(N)(=O)=O)cc3)c2n1 | 1 | 1 | -5 | -13 | 0 | 88* | 57* | 85*
CC(C)(CO)N=C1NS(=O)(=O)c2cc([N+](=O)[O-])ccc21 | 0 | 0 | -2 | -10 | 0 | 99* | 56* | 63*
CCc1nnc(NC(=O)c2nn(-c3ccccc3)nc2C)s1 | -2 | 0 | -14 | -28 | -3 | 3 | / | /
CC1(C)N([O-])C2=C(c3ccccc3C2=O)[N+](=O)C1(C)C | 0 | -1 | 1 | 1 | -20 | 169* | 56* | 66*
CC1CC1C(=O)Nc1cc(C(F)(F)F)ccc1N1CCOCC1 (configuration not stated) | -1 | -1 | -11 | -9 | 1 | 16 | / | /
CN(CCO)c1cc(NCCCN2CCC(Cc3ccccc3)CC2)c2nonc2c1[N+](=O)[O-] | -1 | -1 | -30 | -19 | -6 | 85* | 63* | 47*
CCC(NC(=O)c1ccc([N+](=O)[O-])cc1[N+](=O)[O-])c1ccccc1 (configuration not stated) | -1 | -1 | -1 | -7 | -3 | 114* | 55* | 50*
COc1ccc(NC(=S)N=Nc2c(O)[nH]c3ccccc23)cc1 | -1 | -1 | -12 | 3 | -5 | 34 | / | /
SMILES | OXTR ag | V1R ag counter | CHO parental Ca | OX1R antag-1 | OXTR potentiator | OX1R antag-2 | OX1R HTRF confirm | CHO-K1 HTRF
Cn1cc(Br)c(C(=O)Nc2sc3c(c2C(N)=O)CCC3)n1 | -2 | -1 | -30 | -8 | -8 | 79* | 37 | -3
COC(=O)c1ccccc1NC(=O)COC(=O)c1ccccc1N=Nc1ccc(N(C)C)cc1 | -1 | -1 | -20 | -18 | -3 | 31 | / | /
CC(C)OC(=O)/C(C#N)=C/c1cn(C)c2ccccc12 | -3 | -1 | -16 | -25 | -4 | 6 | / | /
CCCCn1c(=O)nc2n(-c3ccc(C)cc3)c3ccccc3cc-2c1=O | -3 | -1 | -18 | -27 | -8 | 27 | / | /
O=C(NC1=NCCS1)c1ccc(F)c(S(=O)(=O)N2CCOCC2)c1 | 1 | 1 | -1 | 20 | -3 | -2 | / | /
CC(=O)N1CCn2c3c(c(=O)c4cc(C)ccc42)CCC31 (configuration not stated) | 0 | 1 | -5 | -11 | -17 | 82* | 29 | 13
CC1CCCCN1C(=O)Cn1cnc2cc([N+](=O)[O-])ccc2c1=O (configuration not stated) | 1 | 0 | -13 | -10 | -2 | 123* | 81* | 86*
COc1cc(/C=N/NC(=O)c2sc3nc(C)cc(C)c3c2N)ccc1O | -2 | -3 | -11 | 26 | 0 | 100* | 98* | 25*
COC(=O)c1cccc(NC(=O)NC(=O)c2ccc(Cl)cc2)c1 | 0 | 0 | 1 | -5 | -12 | 9 | / | /
COc1ccc2cc3cc(C(=O)NCCCN4CCOCC4)oc3nc2c1 | -1 | -1 | -3 | -13 | -19 | 135* | 56* | 35*
O=C(Nc1cccnc1)c1ccc([N+](=O)[O-])o1 | 1 | 1 | -3 | -1 | -13 | 79* | 58* | 88*
CC(C)(C)n1[nH]c2c3c(ccc2c1=O)C(=O)c1ccccc1C3=O | -3 | -1 | -10 | -31 | -16 | 129* | 46 | 43*
COc1cc(OC)c2cc(C(=O)N/N=C/c3cccc(OC)c3O)[nH]c2c1 | 0 | 0 | -12 | 13 | -4 | 77* | 72* | 10
CCOC(=O)c1cc2c(=O)n3ccccc3nc2n(CCCOC)c1=NC(=O)C(C)(C)C | -1 | 0 | -21 | -41 | -7 | 84* | 21 | 27*
CN1C2=CC=CC=CC2=[N+](C)C12C=CC(=[N+]([O-])[O-])C=C2[N+](=O)[O-] (configuration not stated) | 1 | 0 | -9 | -13 | -5 | 144* | 68* | 90*
O=C1C2C(C(=O)N1/N=C/c1ccc([N+](=O)[O-])o1)C1C=CC2C12CC2 (configuration not stated) | -2 | 0 | -15 | -18 | -1 | 80* | 47 | 59*
